Test results from ChEMBL document CHEMBL1124249 (J Med Chem, 1988).

How the values were obtained:
[1] = Ratio of IC50 for MVD to GPI; format: functional
Mus musculus = species on record: Mus musculus; assay: Inhibitory potency evaluated against electrically evoked contractions of mouse vas deferens; format: functional, organism-based
Summary of the method: (§1)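 Electrically stimulated twitch of isolated mouse vas deferens (δ assay). IC50 is the concentration giving half-maximal twitch inhibition, taken from six to eight computed log dose-response curves with six concentrations each. [Met]enkephalin IC50 was run on the same preparation. Each IC50 was corrected by the ratio of the mean of all [Met]enkephalin IC50s to that assay's [Met]enkephalin IC50.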

Cavia porcellus = species on record: Cavia porcellus; assay: Inhibitory potency evaluated against electrically evoked contractions of guinea pig ileum; format: functional, organism-based
Summary of the method: as §1, with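 “guinea pig ileum (μ” for “mouse vas deferens (δ”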

Mu-type opioid receptor = Mu-type opioid receptor (Rattus norvegicus, UniProt P33535); assay: Inhibition of [3H]DAGO binding to rat brain membrane Opioid receptor mu 1
Mu-type opioid receptor, sequence (P33535 whole entry): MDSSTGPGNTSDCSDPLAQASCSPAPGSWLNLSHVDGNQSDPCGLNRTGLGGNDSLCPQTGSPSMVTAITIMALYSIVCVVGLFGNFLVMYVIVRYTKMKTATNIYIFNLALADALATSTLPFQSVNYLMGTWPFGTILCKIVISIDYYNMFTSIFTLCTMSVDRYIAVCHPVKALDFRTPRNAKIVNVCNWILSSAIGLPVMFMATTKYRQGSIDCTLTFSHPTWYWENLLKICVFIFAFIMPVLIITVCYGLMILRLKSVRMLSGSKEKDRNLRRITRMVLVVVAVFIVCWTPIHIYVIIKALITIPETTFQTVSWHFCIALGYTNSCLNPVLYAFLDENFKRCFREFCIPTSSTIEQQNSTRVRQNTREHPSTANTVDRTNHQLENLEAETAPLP

[2] = biological target: Delta-type opioid receptor (Rattus norvegicus, UniProt P33533); assay: Inhibition of [3H]DTLET binding torat brain membrane Opioid receptor delta 1
Delta-type opioid receptor, sequence (P33533 whole entry): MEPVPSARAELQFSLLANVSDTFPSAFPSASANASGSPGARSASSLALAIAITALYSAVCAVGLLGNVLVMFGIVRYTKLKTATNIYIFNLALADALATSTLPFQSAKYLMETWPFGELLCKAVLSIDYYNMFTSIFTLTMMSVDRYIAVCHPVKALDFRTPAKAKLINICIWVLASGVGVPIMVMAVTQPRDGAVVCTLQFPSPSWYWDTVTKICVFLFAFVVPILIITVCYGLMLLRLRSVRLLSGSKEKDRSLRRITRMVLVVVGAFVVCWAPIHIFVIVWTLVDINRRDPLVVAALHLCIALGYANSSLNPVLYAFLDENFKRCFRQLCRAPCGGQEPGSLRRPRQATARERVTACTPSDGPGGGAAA

| Compound | Ratio [1] | IC50 (Mus musculus) | IC50 (Cavia porcellus) | Ki (Mu-type opioid receptor) | Ki [2] |
| --- | --- | --- | --- | --- | --- |
| CC(C)C[C@H](NC(=O)[C@H](Cc1ccccc1)NC(=O)CNC(=O)[C@@H](CO)NC(=O)[C@@H](N)Cc1ccc(O)cc1)C(=O)N[C@H](C(=O)O)[C@@H](C)O | 0.001 | 0.4 nM | 406 nM | – | – |
| CC(C)C[C@H](NC(=O)[C@H](Cc1ccccc1)NC(=O)CNC(=O)[C@@H](NC(=O)[C@@H](N)Cc1ccc(O)cc1)[C@@H](C)O)C(=O)N[C@H](C(=O)O)[C@@H](C)OC(C)(C)C | 0.0037 | 0.75 nM | 204 nM | 64.6 nM | 3.1 nM |
| CC(C)C[C@H](NC(=O)[C@H](Cc1ccccc1)NC(=O)CNC(=O)[C@@H](COCc1ccccc1)NC(=O)[C@@H](N)Cc1ccc(O)cc1)C(=O)N[C@H](C(=O)O)[C@@H](C)O | 0.0042 | 0.35 nM | 83.3 nM | 42.1 nM | 1.47 nM |
| CC(C)C[C@H](NC(=O)[C@H](Cc1ccccc1)NC(=O)CNC(=O)[C@@H](NC(=O)[C@@H](N)Cc1ccc(O)cc1)[C@@H](C)O)C(=O)N[C@H](C(=O)O)[C@@H](C)O | 0.0003 | 0.15 nM | 460 nM | 23.3 nM | 1.35 nM |
| CSCC[C@H](NC(=O)[C@H](Cc1ccccc1)NC(=O)CNC(=O)CNC(=O)[C@@H](N)Cc1ccc(O)cc1)C(=O)O | – | 13 nM | 200 nM | – | – |
| CC(C)C[C@H](NC(=O)[C@H](Cc1ccccc1)NC(=O)CNC(=O)[C@@H](CO)NC(=O)[C@@H](N)Cc1ccc(O)cc1)C(=O)N[C@H](C(=O)O)[C@@H](C)OC(C)(C)C | 0.0041 | 0.84 nM | 202 nM | 185 nM | 6.35 nM |
| CC(C)C[C@H](NC(=O)[C@H](Cc1ccccc1)NC(=O)CNC(=O)[C@@H](NC(=O)[C@@H](N)Cc1ccc(O)cc1)[C@@H](C)OC(C)(C)C)C(=O)N[C@H](C(=O)O)[C@@H](C)O | – | – | – | > 100000 nM | 13000 nM |
| CC(C)C[C@H](NC(=O)[C@H](Cc1ccccc1)NC(=O)CNC(=O)[C@H](NC(=O)[C@@H](N)Cc1ccc(O)cc1)[C@@H](C)OC(C)(C)C)C(=O)N[C@H](C(=O)O)[C@@H](C)O | 0.1 | 1190 nM | 11400 nM | 4500 nM | 866 nM |
| CC(C)C[C@H](NC(=O)[C@H](Cc1ccccc1)NC(=O)CNC(=O)[C@@H](COC(C)(C)C)NC(=O)[C@@H](N)Cc1ccc(O)cc1)C(=O)N[C@H](C(=O)O)[C@@H](C)OC(C)(C)C | 0.00021 | 0.6 nM | 2790 nM | 475 nM | 4.68 nM |
| CC(C)C[C@H](NC(=O)[C@H](Cc1ccccc1)NC(=O)CNC(=O)[C@@H](COC(C)(C)C)NC(=O)[C@@H](N)Cc1ccc(O)cc1)C(=O)N[C@H](C(=O)O)[C@@H](C)O | 0.0006 | 1.07 nM | 1800 nM | 374 nM | 6.14 nM |
